The target of assay [1] is T1, Plasminogen (Homo sapiens, UniProt P00747). Put plainly: Inhibition of human plasmin using Mes-DSer(Bzl)-Phe-Arg-AMC as substrate by Dixon plot analysis.
Assay [2] has as its target Vitamin K-dependent protein C (Homo sapiens, UniProt P04070). Put plainly: Inhibition of human activated Protein C using Mes-DArg-Pro-Arg-AMC as substrate by Dixon plot analysis. In outline: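 Human aPC, 293 pM final. Run at room temperature in 50 mM Tris·HCl pH 8.0 with 154 mM NaCl. Substrate Mes-DArg-Pro-Arg-AMC, KM 26 μM. Fluorescence was read at ex 355 / em 460 nm, with reaction started by enzyme. Ki came from Dixon plots, mean of at least two measurements.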

Assay [3] addresses Trypsin (Sus scrofa, UniProt P00761). Put plainly: Inhibition of porcine trypsin using Mes-DArg-Gly-Arg-AMC as substrate by Dixon plot analysis. In a few lines:
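Porcine trypsin, 30 pM final, with substrate Mes-DArg-Gly-Arg-AMC (KM 8.3 μM). Buffer was 50 mM Tris·HCl pH 8.0 containing 154 mM NaCl, at room temperature. Reaction was started by enzyme and fluorescence read at ex 355 / em 460 nm. Ki was obtained from Dixon plots, mean of at least two measurements.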

Assay [4] addresses Prothrombin (Bos taurus, UniProt P00735). Put plainly: Inhibition of bovine thrombin using Tos-Gly-Pro-Arg-AMC as substrate by Dixon plot analysis. In a few lines: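 Bovine thrombin at 31 pM in assay, KM 5.4 μM for the substrate. Run at room temperature in 50 mM Tris·HCl pH 8.0 with 154 mM NaCl. Fluorescence read at ex 355 / em 460 nm, reaction started by enzyme addition. Ki from Dixon plots, average of at least two measurements.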

Assay [5] addresses Coagulation factor X (Homo sapiens, UniProt P00742). Nature of the assay: Inhibition of human f10a using Mes-DArg-Pro-Arg-AMC as substrate by Dixon plot analysis. In a few lines:
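Human factor Xa, 97 pM in assay, in 50 mM Tris·HCl pH 8.0 with 154 mM NaCl at room temperature. Fluorogenic substrate Mes-DArg-Pro-Arg-AMC (KM 28 μM), read at ex 355 / em 460 nm after starting with enzyme. Ki was taken from Dixon plots and averaged over at least two measurements.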

The target of assay [6] is Plasma kallikrein (Homo sapiens, UniProt P03952). Nature of the assay: Inhibition of human plasma kallikrein using Mes-DArg-Pro-Arg-AMC as substrate by Dixon plot analysis. In a few lines: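 Human plasma kallikrein (112 pM final) was assayed at room temperature in Tris·HCl 50 mM pH 8.0 with NaCl 154 mM. Mes-DArg-Pro-Arg-AMC served as substrate (KM 39 μM). Fluorescence was read at ex 355 / em 460 nm, with reactions started by enzyme.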
Plasma kallikrein, sequence (P03952 20-390 limits assumed): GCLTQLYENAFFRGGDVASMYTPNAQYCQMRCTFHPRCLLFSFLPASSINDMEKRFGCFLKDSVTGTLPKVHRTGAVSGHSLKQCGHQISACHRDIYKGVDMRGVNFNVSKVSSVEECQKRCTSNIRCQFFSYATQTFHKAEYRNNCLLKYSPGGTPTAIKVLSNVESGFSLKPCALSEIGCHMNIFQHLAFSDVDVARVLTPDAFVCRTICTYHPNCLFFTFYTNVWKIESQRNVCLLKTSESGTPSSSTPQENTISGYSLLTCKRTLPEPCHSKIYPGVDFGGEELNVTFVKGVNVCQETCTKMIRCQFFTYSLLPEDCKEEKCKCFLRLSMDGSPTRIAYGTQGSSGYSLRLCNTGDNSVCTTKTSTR
Plasma kallikrein, sequence (P03952 391-638 limits assumed): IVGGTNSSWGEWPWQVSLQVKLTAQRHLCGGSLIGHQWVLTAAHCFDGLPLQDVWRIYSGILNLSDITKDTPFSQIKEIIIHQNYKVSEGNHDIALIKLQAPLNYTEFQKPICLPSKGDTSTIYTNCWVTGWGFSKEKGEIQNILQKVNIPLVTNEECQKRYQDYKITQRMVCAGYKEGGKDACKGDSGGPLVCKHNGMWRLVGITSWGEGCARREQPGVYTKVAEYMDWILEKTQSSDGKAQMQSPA

The target in assay [7] is T1, Plasminogen. Put plainly: Binding affinity to human plasmin assessed as slow binding constant in presence of Mes-DArg-Phe-Arg-AMC after 20 mins by Dixon plot analysis.
Assay [8] has as its system Plasma. Put plainly: Antifibrinolytic activity in human plasma assessed as inhibition of tPA-induced plasmin formation after 40 mins. The class given is functional, cell-free. In outline:
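Citrated human plasma at 37 °C with CaCl2 (12.5 mM in assay), tissue factor (stock 1/500 in assay) and tPA (12.3 nM in assay). Inhibitor dilutions, from 10 mM DMSO stocks diluted in 0.9% NaCl, were preincubated 5 min at 37 °C with these reagents, then started with prewarmed plasma. OD405 was read over 40 min.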

Trypsin, sequence (P00761 whole entry): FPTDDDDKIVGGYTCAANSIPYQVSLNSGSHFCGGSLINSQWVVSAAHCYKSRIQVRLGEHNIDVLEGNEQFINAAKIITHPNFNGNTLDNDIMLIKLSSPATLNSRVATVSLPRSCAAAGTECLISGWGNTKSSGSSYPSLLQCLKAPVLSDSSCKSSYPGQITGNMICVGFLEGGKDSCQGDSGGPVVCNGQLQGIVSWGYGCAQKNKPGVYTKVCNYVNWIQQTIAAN
Coagulation factor X, sequence (P00742 41-179 limits assumed): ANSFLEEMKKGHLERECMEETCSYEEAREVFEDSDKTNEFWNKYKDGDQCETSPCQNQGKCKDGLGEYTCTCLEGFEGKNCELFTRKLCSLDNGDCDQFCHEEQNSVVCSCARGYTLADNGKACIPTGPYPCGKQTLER
Coagulation factor X, sequence (P00742 235-488 limits assumed): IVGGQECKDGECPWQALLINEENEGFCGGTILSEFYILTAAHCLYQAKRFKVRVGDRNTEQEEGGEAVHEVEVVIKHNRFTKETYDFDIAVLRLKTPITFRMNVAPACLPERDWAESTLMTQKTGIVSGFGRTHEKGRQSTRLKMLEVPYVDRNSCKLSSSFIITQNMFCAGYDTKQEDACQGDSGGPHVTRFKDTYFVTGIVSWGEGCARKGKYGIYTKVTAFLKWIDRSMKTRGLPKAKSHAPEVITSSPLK
T1 sequence (P00747 97-580 limits assumed): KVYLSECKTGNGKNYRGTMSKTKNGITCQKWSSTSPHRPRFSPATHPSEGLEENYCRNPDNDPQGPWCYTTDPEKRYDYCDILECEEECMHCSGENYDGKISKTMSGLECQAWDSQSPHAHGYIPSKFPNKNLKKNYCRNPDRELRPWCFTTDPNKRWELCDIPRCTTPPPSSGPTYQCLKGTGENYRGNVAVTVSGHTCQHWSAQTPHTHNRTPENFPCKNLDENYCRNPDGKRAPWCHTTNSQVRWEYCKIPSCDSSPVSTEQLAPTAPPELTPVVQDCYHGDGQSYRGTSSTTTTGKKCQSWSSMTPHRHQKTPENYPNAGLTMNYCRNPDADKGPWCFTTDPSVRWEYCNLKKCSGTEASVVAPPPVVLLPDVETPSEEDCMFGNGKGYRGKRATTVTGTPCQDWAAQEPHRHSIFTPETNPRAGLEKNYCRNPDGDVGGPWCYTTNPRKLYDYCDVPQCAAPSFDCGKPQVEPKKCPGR
T1 sequence (P00747 581-810 limits assumed): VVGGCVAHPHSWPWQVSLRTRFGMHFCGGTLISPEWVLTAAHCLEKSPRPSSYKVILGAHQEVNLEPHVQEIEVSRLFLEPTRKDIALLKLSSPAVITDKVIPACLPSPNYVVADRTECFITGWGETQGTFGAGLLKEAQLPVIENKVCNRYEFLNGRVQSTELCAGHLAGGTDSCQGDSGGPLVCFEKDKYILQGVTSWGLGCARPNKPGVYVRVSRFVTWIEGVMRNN
Vitamin K-dependent protein C, sequence (P04070 43-197 limits assumed): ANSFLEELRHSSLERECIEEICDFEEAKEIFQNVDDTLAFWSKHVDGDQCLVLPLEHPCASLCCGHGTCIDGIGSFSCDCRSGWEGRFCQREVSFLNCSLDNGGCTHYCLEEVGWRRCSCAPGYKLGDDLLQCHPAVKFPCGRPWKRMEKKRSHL
Vitamin K-dependent protein C, sequence (P04070 212-461 limits assumed): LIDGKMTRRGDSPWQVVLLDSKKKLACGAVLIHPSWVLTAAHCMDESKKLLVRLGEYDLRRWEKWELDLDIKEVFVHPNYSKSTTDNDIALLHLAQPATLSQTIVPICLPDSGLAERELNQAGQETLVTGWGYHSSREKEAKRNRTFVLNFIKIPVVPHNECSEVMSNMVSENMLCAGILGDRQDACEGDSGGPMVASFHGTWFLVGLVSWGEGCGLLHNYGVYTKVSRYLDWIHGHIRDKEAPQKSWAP

In the case of `N=C(N)c1ccc(CNC(=O)[C@@H]2Cc3ccc(cc3)NC(=O)CN3CCN(CC3)CC(=O)Nc3ccc(cc3)C[C@@H](NC(=O)OCc3ccccc3)C(=O)N2)cc1`, the Ki in assay [1] worked out at 5.2 nM; in assay [2], 93.4 µM.
With `CCCCS(=O)(=O)N[C@@H]1Cc2ccc(cc2)NC(=O)CCN2CCN(CCC(=O)Nc3ccc(cc3)C[C@@H](C(=O)NCc3ccc(C(=N)N)cc3)NC1=O)CC2`, the Ki came out at 0.0137 µM in assay [3]; 0.45 nM in assay [1]; 14.1 µM in assay [4]; 4.28 µM in assay [2]; 34.4 µM in assay [5]; 0.701 µM in assay [6].
Consider `N=C(N)c1ccc(CNC(=O)[C@@H]2Cc3ccc(cc3)NC(=O)CN3CCN(CC3)CC(=O)Nc3ccc(cc3)C[C@@H](NC(=O)CCc3ccccc3)C(=O)N2)cc1`, for which the Ki came out at 1.43 µM in assay [3]; 61.1 nM in assay [1]; 8.79 µM in assay [4]; 42 µM in assay [2]; 20.6 µM in assay [5]; 8.25 µM in assay [6].
As for `N=C(N)c1ccc(CNC(=O)[C@@H]2Cc3ccc(cc3)NC(=O)CCN3CCN(CCC(=O)Nc4ccc(cc4)C[C@@H](NS(=O)(=O)c4ccccc4)C(=O)N2)CC3)cc1`, the Ki was 0.062 µM in assay [3]; 0.07 nM in assay [1]; 42.7 µM in assay [4]; above 13 µM in assay [2]; above 13 µM in assay [5]; 0.8 µM in assay [6].
As for `COC(=O)N[C@@H]1Cc2ccc(cc2)NC(=O)CCN2CCN(CCC(=O)Nc3ccc(cc3)C[C@@H](C(=O)NCc3ccc(C(=N)N)cc3)NC1=O)CC2`, the Ki was found to be 0.109 µM in assay [3]; 0.00085 µM in assay [7]; 0.77 nM in assay [1]; 15.3 µM in assay [4]; 51.5 µM in assay [2]; 50.7 µM in assay [5]. In addition, the Ki in assay [6] came out at 7.25 µM.
For `N=C(N)c1ccc(CNC(=O)[C@@H]2Cc3ccc(cc3)NC(=O)CN3CCN(CC3)CC(=O)Nc3ccc(cc3)C[C@@H](NS(=O)(=O)c3ccccc3)C(=O)N2)cc1`, the Ki is 0.501 µM in assay [3]; 0.51 nM in assay [1]; 20.7 µM in assay [4]; above 30 µM in assay [2]; above 15 µM in assay [5]; 0.54 µM in assay [6].
`N=C(N)NCCCCNC(=O)[C@@H]1Cc2ccc(cc2)NC(=O)CCN2CCN(CCC(=O)Nc3ccc(cc3)C[C@@H](NS(=O)(=O)NC3CCCCC3)C(=O)N1)CC2`: the Ki in assay [3] came out at 0.59 µM; in assay [1] it was 3.7 nM; in assay [4], 1.71 µM; in assay [2] it was 49.3 µM; in assay [5], 28.9 µM; in assay [6], 10.4 µM.
As for `N=C(N)c1ccc(CNC(=O)[C@@H]2Cc3ccc(cc3)NC(=O)CN3CCN(CC3)CC(=O)Nc3ccc(cc3)C[C@@H](N)C(=O)N2)cc1`, the Ki in assay [1] amounted to 66.3 nM; in assay [4], 173 µM; in assay [2], 130 µM; in assay [5], 114 µM; in assay [6], 9.09 µM.
Take `NCc1ccc(CNC(=O)[C@@H]2Cc3ccc(cc3)NC(=O)CCN3CCN(CCC(=O)Nc4ccc(cc4)C[C@@H](NS(=O)(=O)Cc4ccccc4)C(=O)N2)CC3)cc1`: the results for the Ki in assay [3], in assay [1] and in assay [2] were 0.156 µM, 1.2 nM and 32 µM, respectively.
On to `N=C(N)c1ccc(CNC(=O)[C@@H]2Cc3ccc(cc3)NC(=O)CCN3CCN(CCC(=O)Nc4ccc(cc4)C[C@@H](NC(=O)OCc4ccccc4)C(=O)N2)CC3)cc1`, for which the Ki worked out at 0.103 µM in assay [3] and 46.5 µM in assay [2].
Take `N=C(N)c1ccc(CNC(=O)[C@@H]2Cc3ccc(cc3)NC(=O)CCN3CCN(CCC(=O)Nc4ccc(cc4)C[C@@H](NC=O)C(=O)N2)CC3)cc1`: the Ki is 0.561 µM in assay [3]; 2.69 nM in assay [1]; above 100 µM in assay [4]; 62.9 µM in assay [2]; above 100 µM in assay [5]; 3.87 µM in assay [6].
With `N=C(N)c1ccc(CNC(=O)[C@@H]2Cc3ccc(cc3)NC(=O)CN3CCN(CC3)CC(=O)Nc3ccc(cc3)C[C@@H](NC(=O)CCCc3ccccc3)C(=O)N2)cc1`, the Ki in assay [3] turned out to be 1.9 µM; in assay [1], 75.3 nM; in assay [4], 8.78 µM; in assay [2] it was 47.1 µM; in assay [5] it was 20.5 µM; in assay [6], 12.6 µM.
For `N=C(N)c1ccc(CNC(=O)[C@@H]2Cc3ccc(cc3)NC(=O)CCN3CCN(CCC(=O)Nc4ccc(cc4)C[C@@H](NC(=O)Cc4ccccc4)C(=O)N2)CC3)cc1`, the Ki in assay [2] came to 96.5 µM.
Take `N=C(N)c1ccc(CNC(=O)[C@@H]2Cc3ccc(cc3)NC(=O)CCN3CCN(CCC(=O)Nc4ccc(cc4)C[C@@H](NC(=O)CCc4ccccc4)C(=O)N2)CC3)cc1`: the Ki in assay [3] came to 0.757 µM; in assay [1], 3.93 nM; in assay [4] it was 0.199 µM; in assay [2], 28 µM; in assay [5], 16.1 µM; in assay [6], 7.41 µM.
On to `N=C(N)c1ccc(CNC(=O)[C@@H]2Cc3ccc(cc3)NC(=O)CN3CCN(CC3)CC(=O)Nc3ccc(cc3)C[C@@H](NC(=O)Cc3ccccc3)C(=O)N2)cc1`, for which the Ki in assay [1] was 81.3 nM; in assay [4], 72.2 µM; in assay [2], 212 µM; in assay [5], 202 µM; in assay [6] it was 7.27 µM.
In the case of `NCCCCNC(=O)[C@@H]1Cc2ccc(cc2)NC(=O)CCN2CCN(CCC(=O)Nc3ccc(cc3)C[C@@H](NS(=O)(=O)NC3CCCCC3)C(=O)N1)CC2`, the Ki in assay [3] was 6.2 µM; in assay [1], 50.6 nM; in assay [4] it was 21.9 µM; in assay [2], 85.9 µM; in assay [5] it was 39.5 µM; in assay [6], 64.4 µM.
With `N=C(N)c1ccc(CNC(=O)[C@@H]2Cc3ccc(cc3)NC(=O)CCN3CCN(CCC(=O)Nc4ccc(cc4)C[C@@H](NS(=O)(=O)NC4CCCCC4)C(=O)N2)CC3)cc1`, the Ki is 0.021 µM in assay [3], 0.00015 µM in assay [7], 0.13 nM in assay [1] and 17 µM in assay [2]. For the same compound, the IC50 in assay [8] was found to be 0.055 µM.
With `N=C(N)c1ccc(CNC(=O)[C@@H]2Cc3ccc(cc3)NC(=O)CCN3CCN(CCC(=O)Nc4ccc(cc4)C[C@@H](NC(=O)CCCc4ccccc4)C(=O)N2)CC3)cc1`, the Ki in assay [3] came out at 1 µM; in assay [1], 22.7 nM; in assay [4] it was 0.712 µM; in assay [2] it was 39.7 µM; in assay [5], 11.5 µM; in assay [6], 10.5 µM.
As to `CC(C)(C)OC(=O)N[C@@H]1Cc2ccc(cc2)NC(=O)CCN2CCN(CCC(=O)Nc3ccc(cc3)C[C@@H](C(=O)NCc3ccc(CN)cc3)NC1=O)CC2`, the Ki in assay [3] is 3.15 µM; in assay [1], 19.7 nM; in assay [4], 15.6 µM; in assay [2], above 100 µM; in assay [5] it was above 100 µM; in assay [6] it was above 100 µM.
As to `CN(C)S(=O)(=O)N[C@@H]1Cc2ccc(cc2)NC(=O)CN2CCN(CC2)CC(=O)Nc2ccc(cc2)C[C@@H](C(=O)NCc2ccc(C(=N)N)cc2)NC1=O`, the affinity in assay [2], expressed as Ki, was 74.7 µM.
In assay [2], `N=C(N)c1ccc(CNC(=O)[C@@H]2Cc3ccc(cc3)NC(=O)CCN3CCN(CCC(=O)Nc4ccc(cc4)C[C@@H](N)C(=O)N2)CC3)cc1` yielded a Ki of 106 µM.
